Experimental data taken from ChEMBL document CHEMBL2331363, “Synthesis of a 2,4,6-trisubstituted 5-cyano-pyrimidine library and evaluation of its immunosuppressive activity in a Mixed Lymphocyte Reaction assay” (Bioorg Med Chem, 2013).

Assay: Immunosuppressive activity in human RPMI1788 cells cocultured with human PBMC assessed as inhibition of [3H]thymidine incorporation incubated for 6 days prior to [3H]thymidine addition measured after 18 hrs by liquid scintillation counting
Format: functional, cell-based
Conditions: RPMI-1788
In short: (§1)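 Effector PBMCs from heparinized healthy-donor blood were isolated over Lymphoprep and held at 1.2 × 10⁶ cells/mL in RPMI-1640 with 10% heat-inactivated FCS. Mitomycin-treated stimulator cells were at 0.45 × 10⁶ cells/mL. Cells were mixed with diluted compound and cultured at 37 °C, 5% CO₂. (methyl-³H)thymidine was added for the final 18 h, and filter-harvested cpm were counted by scintillation. Compounds were screened at one concentration, then dose-response IC₅₀ was determined. Values are means of two independent experiments.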
In the case of `CCc1cccc(Nc2nc(-c3ccc(Cl)cc3)c(C#N)c(=O)[nH]2)c1`, the IC50 is reported as greater than 10 µM.
In the case of `CCCn1c(SCc2ccccc2)nc(-c2cccc(Cl)c2)c(C#N)c1=O`, the IC50 is reported as greater than 10 µM.
`Cc1ccc(Nc2nc(-c3ccc(Cl)cc3)c(C#N)c(=O)[nH]2)cc1` gave an IC50 greater than 10 µM.
Compound `N#Cc1c(OCc2ccccc2)nc(Nc2ccc(Cl)cc2)nc1-c1ccc(Cl)cc1` has an IC50 greater than 10 µM.
`CC(C)Nc1nc(Nc2ccc(Cl)cc2)nc(-c2ccc(Cl)cc2)c1C#N` gave an IC50 greater than 10 µM.
For `CCOc1nc(Nc2ccc(Cl)cc2)nc(-c2ccccc2)c1C#N`, the IC50 was greater than 10 µM.
`N#Cc1c(-c2ccc(Cl)cc2)nc(SCc2ccccc2)nc1N1CCC(Cc2ccccc2)CC1` gave an IC50 greater than 10 µM.
Compound `N#Cc1c(-c2ccccc2)nc(Nc2ccc(Cl)cc2)nc1N1CCCCC1` has an IC50 of 6.2 µM.
In the case of `CCOc1nc(SCc2ccccc2)nc(-c2ccc(OC)cc2)c1C#N`, the IC50 is reported as greater than 10 µM.
With `N#Cc1c(-c2ccc(Cl)cc2)nc(Nc2ccc(Cl)cc2)nc1N1CCCCC1` the IC50 was greater than 10 µM.
`N#Cc1c(-c2ccc(Cl)cc2)nc(SCc2ccccc2)nc1N1CCC(C(N)=O)CC1` gave an IC50 of 6.4 µM.
For `COc1ccc(-c2nc(SCc3ccccc3)n(C)c(=O)c2C#N)cc1`, the IC50 was greater than 10 µM.
For `COc1ccc(-c2nc(SC)nc(N3CCOCC3)c2C#N)cc1`, the IC50 was 4.9 µM.
For `N#Cc1c(-c2cccc(Cl)c2)nc(SCc2ccccc2)nc1N1CCOCC1`, the IC50 was 5.5 µM.
In the case of `Cn1c(SCc2ccccc2)nc(-c2ccc(Cl)cc2)c(C#N)c1=O`, the IC50 is reported as greater than 10 µM.
`COc1ccc(-c2nc(SCc3ccccc3)nc(N3CCC(c4ccccc4)CC3)c2C#N)cc1` showed an IC50 greater than 10 µM.
In the case of `N#Cc1c(-c2ccc(Cl)cc2)nc(Nc2cccc(F)c2)[nH]c1=O`, the IC50 is reported as greater than 10 µM.
Compound `N#Cc1c(NC2CCCCC2)nc(Nc2ccc(Cl)cc2)nc1-c1ccc(Cl)cc1` has an IC50 greater than 10 µM.
With `COc1ccc(-c2nc(SCCc3ccccc3)nc(N3CCOCC3)c2C#N)cc1` the IC50 was 3.9 µM.
Work on `COc1ccc(-c2nc(SCc3ccccc3)nc(N3CCC(C(N)=O)CC3)c2C#N)cc1` yielded an IC50 of 4.9 µM.
In the case of `COc1ccc(-c2nc(SCc3ccccc3)nc(N3CCC(Cc4ccccc4)CC3)c2C#N)cc1`, the IC50 is reported as greater than 10 µM.
`CC(C)Nc1nc(SCc2ccccc2)nc(-c2ccc(Cl)cc2)c1C#N` gave an IC50 greater than 10 µM.
With `CCOc1nc(Nc2ccc(Cl)cc2)nc(-c2ccc(Cl)cc2)c1C#N` the IC50 was greater than 10 µM.
`N#Cc1c(-c2ccc(Cl)cc2)nc(SCc2ccccc2)n(Cc2ccccc2)c1=O` gave an IC50 greater than 10 µM.
Compound `COc1ccc(-c2nc(Nc3ccc(Cl)cc3)[nH]c(=O)c2C#N)cc1` has an IC50 greater than 10 µM.
For `N#Cc1c(-c2ccc(Cl)cc2)nc(SCc2ccccc2)nc1N1CCOCC1`, the IC50 was 8.3 µM.
Work on `Cn1c(SCc2ccccc2)nc(-c2cccc(Cl)c2)c(C#N)c1=O` yielded an IC50 greater than 10 µM.
For `COc1ccc(-c2nc(SCc3ccccc3)nc(NCc3ccccc3)c2C#N)cc1`, the IC50 was 2.5 µM.
Compound `Cc1ccc(Nc2nc(-c3ccc(Cl)cc3)c(C#N)c(N3CCCCC3)n2)cc1` has an IC50 greater than 10 µM.

Assay: Cytotoxicity against human Jurkat T cells after 48 hrs by WST1 assay
Format: cell-based
Conditions: not given
In short: (§2)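 Jurkat T cells were seeded at 5.10⁴ cells per well and exposed to serial compound dilutions for 48 h at 37 °C and 5% CO₂. Part of the medium was removed, WST-1 tetrazolium salt was added, and cells were incubated further. Absorbance was read at 450 nm. Results are % cytotoxicity at each concentration, with CC₅₀ calculated.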
`N#Cc1c(-c2ccccc2)nc(Nc2ccc(Cl)cc2)nc1N1CCCCC1` showed a CC50 at 48 h greater than 10 µM.
With `N#Cc1c(-c2ccc(Cl)cc2)nc(SCc2ccccc2)nc1N1CCC(C(N)=O)CC1` the CC50 at 48 h was greater than 10 µM.
With `COc1ccc(-c2nc(SC)nc(N3CCOCC3)c2C#N)cc1` the CC50 at 48 h was greater than 10 µM.
In the case of `N#Cc1c(-c2cccc(Cl)c2)nc(SCc2ccccc2)nc1N1CCOCC1`, the CC50 at 48 h is reported as greater than 10 µM.
`COc1ccc(-c2nc(SCCc3ccccc3)nc(N3CCOCC3)c2C#N)cc1` gave a CC50 at 48 h greater than 10 µM.
Compound `COc1ccc(-c2nc(SCc3ccccc3)nc(N3CCC(C(N)=O)CC3)c2C#N)cc1` has a CC50 at 48 h greater than 10 µM.
`N#Cc1c(-c2ccc(Cl)cc2)nc(SCc2ccccc2)nc1N1CCOCC1` gave a CC50 at 48 h greater than 10 µM.
With `COc1ccc(-c2nc(SCc3ccccc3)nc(NCc3ccccc3)c2C#N)cc1` the CC50 at 48 h was greater than 10 µM.

Assay: Growth inhibition of human Jurkat T cells at 10 uM after 48 hrs by WST1 assay
Format: cell-based
Conditions: not given
In short: as §2
Work on `N#Cc1c(-c2ccccc2)nc(Nc2ccc(Cl)cc2)nc1N1CCCCC1` yielded an inhibition at 48 h, 10 µM of 9%.
`N#Cc1c(-c2ccc(Cl)cc2)nc(SCc2ccccc2)nc1N1CCC(C(N)=O)CC1` showed an inhibition at 48 h, 10 µM of 19%.
`COc1ccc(-c2nc(SC)nc(N3CCOCC3)c2C#N)cc1` gave an inhibition at 48 h, 10 µM of 6%.
In the case of `N#Cc1c(-c2cccc(Cl)c2)nc(SCc2ccccc2)nc1N1CCOCC1`, the inhibition at 48 h, 10 µM is reported as 15%.
`COc1ccc(-c2nc(SCCc3ccccc3)nc(N3CCOCC3)c2C#N)cc1` showed an inhibition at 48 h, 10 µM of 9%.
`COc1ccc(-c2nc(SCc3ccccc3)nc(N3CCC(C(N)=O)CC3)c2C#N)cc1` gave an inhibition at 48 h, 10 µM of 12%.
Work on `N#Cc1c(-c2ccc(Cl)cc2)nc(SCc2ccccc2)nc1N1CCOCC1` yielded an inhibition at 48 h, 10 µM of 5%.
With `COc1ccc(-c2nc(SCc3ccccc3)nc(NCc3ccccc3)c2C#N)cc1` the inhibition at 48 h, 10 µM was 5%.

Assay: Immunosuppressive activity in human RPMI1788 cells cocultured with human PBMC assessed as inhibition of [3H]thymidine incorporation at 10 uM incubated for 6 days prior to [3H]thymidine addition measured after 18 hrs by liquid scintillation counting
Format: functional
Conditions: RPMI-1788
In short: as §1
`CCc1cccc(Nc2nc(-c3ccc(Cl)cc3)c(C#N)c(=O)[nH]2)c1` showed an inhibition at 10 µM of 33%.
Compound `CCCn1c(SCc2ccccc2)nc(-c2cccc(Cl)c2)c(C#N)c1=O` has an inhibition at 10 µM of 9%.
`Cc1ccc(Nc2nc(-c3ccc(Cl)cc3)c(C#N)c(=O)[nH]2)cc1` showed an inhibition at 10 µM of 20%.
For `N#Cc1c(OCc2ccccc2)nc(Nc2ccc(Cl)cc2)nc1-c1ccc(Cl)cc1`, the inhibition at 10 µM was 26%.
`CC(C)Nc1nc(Nc2ccc(Cl)cc2)nc(-c2ccc(Cl)cc2)c1C#N` showed an inhibition at 10 µM of 0%.
`CCOc1nc(Nc2ccc(Cl)cc2)nc(-c2ccccc2)c1C#N` showed an inhibition at 10 µM of 38%.
`N#Cc1c(-c2ccc(Cl)cc2)nc(SCc2ccccc2)nc1N1CCC(Cc2ccccc2)CC1` gave an inhibition at 10 µM of 17%.
Work on `N#Cc1c(-c2ccccc2)nc(Nc2ccc(Cl)cc2)nc1N1CCCCC1` yielded an inhibition at 10 µM of 70%.
In the case of `CCOc1nc(SCc2ccccc2)nc(-c2ccc(OC)cc2)c1C#N`, the inhibition at 10 µM is reported as 46%.
Work on `N#Cc1c(-c2ccc(Cl)cc2)nc(Nc2ccc(Cl)cc2)nc1N1CCCCC1` yielded an inhibition at 10 µM of 15%.
Compound `N#Cc1c(-c2ccc(Cl)cc2)nc(SCc2ccccc2)nc1N1CCC(C(N)=O)CC1` has an inhibition at 10 µM of 57%.
With `COc1ccc(-c2nc(SCc3ccccc3)n(C)c(=O)c2C#N)cc1` the inhibition at 10 µM was 5%.
With `COc1ccc(-c2nc(SC)nc(N3CCOCC3)c2C#N)cc1` the inhibition at 10 µM was 80%.
In the case of `N#Cc1c(-c2cccc(Cl)c2)nc(SCc2ccccc2)nc1N1CCOCC1`, the inhibition at 10 µM is reported as 80%.
`Cn1c(SCc2ccccc2)nc(-c2ccc(Cl)cc2)c(C#N)c1=O` gave an inhibition at 10 µM of 0%.
Compound `COc1ccc(-c2nc(SCc3ccccc3)nc(N3CCC(c4ccccc4)CC3)c2C#N)cc1` has an inhibition at 10 µM of 31%.
With `N#Cc1c(-c2ccc(Cl)cc2)nc(Nc2cccc(F)c2)[nH]c1=O` the inhibition at 10 µM was 0%.
Work on `N#Cc1c(NC2CCCCC2)nc(Nc2ccc(Cl)cc2)nc1-c1ccc(Cl)cc1` yielded an inhibition at 10 µM of 1%.
In the case of `COc1ccc(-c2nc(SCCc3ccccc3)nc(N3CCOCC3)c2C#N)cc1`, the inhibition at 10 µM is reported as 62%.
In the case of `COc1ccc(-c2nc(SCc3ccccc3)nc(N3CCC(C(N)=O)CC3)c2C#N)cc1`, the inhibition at 10 µM is reported as 73%.
`COc1ccc(-c2nc(SCc3ccccc3)nc(N3CCC(Cc4ccccc4)CC3)c2C#N)cc1` showed an inhibition at 10 µM of 31%.
For `CC(C)Nc1nc(SCc2ccccc2)nc(-c2ccc(Cl)cc2)c1C#N`, the inhibition at 10 µM was 48%.
With `CCOc1nc(Nc2ccc(Cl)cc2)nc(-c2ccc(Cl)cc2)c1C#N` the inhibition at 10 µM was 0%.
`N#Cc1c(-c2ccc(Cl)cc2)nc(SCc2ccccc2)n(Cc2ccccc2)c1=O` gave an inhibition at 10 µM of 14%.
Compound `COc1ccc(-c2nc(Nc3ccc(Cl)cc3)[nH]c(=O)c2C#N)cc1` has an inhibition at 10 µM of 0%.
Compound `N#Cc1c(-c2ccc(Cl)cc2)nc(SCc2ccccc2)nc1N1CCOCC1` has an inhibition at 10 µM of 63%.
With `Cn1c(SCc2ccccc2)nc(-c2cccc(Cl)c2)c(C#N)c1=O` the inhibition at 10 µM was 7%.
Work on `COc1ccc(-c2nc(SCc3ccccc3)nc(NCc3ccccc3)c2C#N)cc1` yielded an inhibition at 10 µM of 73%.
Work on `Cc1ccc(Nc2nc(-c3ccc(Cl)cc3)c(C#N)c(N3CCCCC3)n2)cc1` yielded an inhibition at 10 µM of 0%.
